# NR2E3 ag-1 = activates human photoreceptor nuclear receptor NR2E3. GST-NR2E3/biotin-RetCOR TR-FRET, 1536-well. AID 2300. Q9Y5X4. 320,000 compounds, 0.12% hits. inhibition of corepressor binding, % at 4.78 µM;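 active means percent inhibition above the cutoff of mean plus 3 SD of all tested compounds, set per screening campaign, cut at about 20% in these data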;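 further: 0% = DMSO wells and 100% = biotin wells as full block of FRET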
# Target sequence (Q9Y5X4 whole entry, looked up): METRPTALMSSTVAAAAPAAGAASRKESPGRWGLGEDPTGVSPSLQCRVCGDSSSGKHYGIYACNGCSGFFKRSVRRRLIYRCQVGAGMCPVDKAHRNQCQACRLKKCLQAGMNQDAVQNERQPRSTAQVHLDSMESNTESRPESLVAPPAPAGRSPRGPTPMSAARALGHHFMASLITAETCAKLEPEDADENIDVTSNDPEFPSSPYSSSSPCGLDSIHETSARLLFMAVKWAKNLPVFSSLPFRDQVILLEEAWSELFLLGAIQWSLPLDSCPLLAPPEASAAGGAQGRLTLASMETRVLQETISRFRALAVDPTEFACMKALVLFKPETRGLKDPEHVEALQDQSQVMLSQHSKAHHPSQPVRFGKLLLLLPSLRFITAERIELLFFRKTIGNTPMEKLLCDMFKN
#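 Material – GST-tagged NR2E3 plus biotinylated RetCOR corepressor · Quantity – NR2E3 fusion 1.35 nM · Times – 5 h incubation at 4 °C · Medium – pH 7.5 Tris-based buffer · Technique – TR-FRET, Eu(K)-anti-GST donor, streptavidin-D2 acceptor, ex 340, em 617/671 nm · Benchmarks – high control biotin, low control 0.6% DMSO · Format – 1536-well plates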
# EBV LMP1 NFkB = reduces LMP1-driven NF-kappaB luciferase signal; LMP1-induced NF-kappaB luciferase reporter cells, luminescence; inhibition, % at 12.5 µM; 350,000 compounds, 0.69% hits; in the data active means inhibition above about 41%;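 further: 0% = neutral control wells and 100% = reference inhibitor control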
# TROY signal inh = TROY signaling inhibition | Q293 LMP1-TROYcd NF-kB luciferase reporter, 4 h | inhibition, % at 10 µM | 360,000 compounds, 0.98% hits | AID 1347056;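 active means compounds whose plate-normalised and pattern-corrected inhibition of the luciferase reporter signal at the single screening dose is 50% or more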
# HIF activator = HIF pathway transcriptional activation. 300,000 compounds, 0.32% hits. U2OS HRE-luciferase reporter, luminescence; normalized: DMSO 0%, desferrioxamine 100%. AID 1910. activation, % at 7.5 µM (by protocol);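 active means mean activation of at least 10% of the iron chelator positive control signal, with at least half of replicates also reaching 10%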
# NR2E3 ag-2 = human photoreceptor-specific nuclear receptor agonism; Q9Y5X4; CHO-S Gal4-NCOR/VP16-NR2E3 two-hybrid, luciferase; inhibition of corepressor binding, % at 3.98 µM; 360,000 compounds, 0.35% hits;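 active means inhibition above the mean of all tested compounds plus 3 SD, cut at about 70% in these data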;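 further: 0% = DMSO with NR2E3 transfected cells and 100% = cells lacking NR2E3 construct; higher means lower luciferase signal from less NR2E3 corepressor binding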
# NR2E3 ag conf = confirmation of human NR2E3 agonists | shares compounds with NR2E3 ag-2 | CHO-S mammalian two-hybrid NR2E3-NCOR, luciferase luminescence | inhibition, % at 3.98 µM | 2,300 compounds, 51% hits;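 active means average inhibition above a cutoff equal to the mean inhibition of all tested compounds plus one SD, cut at about 70% in these data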;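 further: 0% = DMSO in NR2E3 cells and 100% = DMSO in cells lacking NR2E3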
# GAL4-VP16 luc = reduces GAL4-VP16 reporter signal in NR2E3 counterscreen; shares compounds with NR2E3 ag-2; CHO-S GAL4-VP16 luciferase reporter, luminescence; inhibition, % at 3.98 µM; 2,300 compounds, 29% hits; AID 624379;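 active means mean inhibition above a cutoff equal to the average over all tested compounds plus one standard deviation, cut at about 70% in these data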;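 further: luciferase from a UAS reporter driven by GAL4-VP16 transactivation; 0% = DMSO with VP16-transfected cells and 100% = DMSO with cells lacking VP16; higher means less reporter light so more repression of VP16 activity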
# * hit, by the source's call; nt = not tested or not shown. Sampled rows, rich in hits. Any-hit rate of the full collection: about 2%.
SMILES,NR2E3 ag-1,EBV LMP1 NFkB,TROY signal inh,HIF activator,NR2E3 ag-2,NR2E3 ag conf,GAL4-VP16 luc
Oc1c(Br)c(Br)c(Br)c(Br)c1Br,1,7,71*,nt,101*,99*,88*
O=[N+]([O-])c1ccc(N(CCO)CCO)c2c1no[n+]2[O-],nt,27,9,nt,76*,54,44
ClCCOCOCCCl,3,-3,15,nt,3,nt,nt
COC(=O)C1CN(C#N)N(c2ccc(Cl)cc2)C12c1ccccc1-c1ccccc12 (configuration not stated),0,37,90*,-4,80*,92*,63
C=C1C(=O)O[C@@H]2C[C@@H](C)[C@@H]3C=CC(=O)[C@@]3(C)[C@@H](OC(=O)CC(=O)O[C@H]3[C@@H]4C(=C)C(=O)O[C@@H]4C[C@@H](C)[C@@H]4C=CC(=O)[C@]43C)[C@H]12,2,92*,89*,-6,96*,101*,97*
COc1cc2cc(C(=O)N3CC(COS(C)(=O)=O)c4ccc(O)cc43)[nH]c2c(OC)c1OC (configuration not stated),nt,90*,72*,nt,73*,100*,94*
CC(N)C(=O)NC1C2C(=C(O)CC(O)C2O)C(=O)OC1(C)C(Cl)Cl (configuration not stated),nt,85*,78*,nt,98*,96*,92*
CC1=CC(C)CC(C)OC(=O)CC(c2ccc(O)cc2)NC(=O)C(Cc2c(Br)[nH]c3ccccc23)N(C)C(=O)C(C)NC(=O)C(C)C1 (configuration not stated),nt,-2,70*,nt,64,58,63
CC1=CC2OC3CC4OC(=O)C=CC=CC(=O)OCCC(C)C(O)C(=O)OCC2(CC1)C4(C)C31CO1 (configuration not stated),nt,82*,85*,nt,103*,101*,100*
C=C1C(=O)O[C@@H]2C[C@@H](C)[C@@H]3C4OC4C(=O)[C@@]3(C)[C@@H](O)[C@H]12 (some centres not stated),-4,100*,15,-4,77*,-11,2
CN1/C(=C\C=C\C2=[N+](C)c3ccc4ccccc4c3C2(C)C)C(C)(C)c2ccccc21,-4,nt,nt,nt,nt,nt,nt
NC(=O)c1cn(C2OC(CO)C(O)C2O)c2ncnc(N)c12 (configuration not stated),-1,81*,40,-3,101*,99*,99*
C=C(C)[C@@H]1[C@H]2OC(=O)[C@H]1[C@]1(O)C[C@H]3O[C@]34C(=O)O[C@H]2[C@]14C,nt,2,-16,nt,-5,nt,nt
O=[N+]([O-])c1nccn1CC(O)CN1CC1 (configuration not stated),nt,nt,-7,nt,-24,nt,nt
CCN(C=C1CC2C3CC=C4CC(O)CCC4(C)C3CCC2(C)C1=O)CC (configuration not stated),nt,-2,7,nt,-39,nt,nt
Cc1nc2cc(OC(=O)N(C)Cc3cccc(-c4ccncc4)c3)ccc2s1,nt,nt,66*,nt,67,62,54
CCCCCN1C(=O)c2cc(OC)ccc2[C@@]2(C(=O)OCC)Cc3cc(OC)ccc3[C@@H]12,nt,nt,36,nt,-28,nt,nt
Brc1ccc(Oc2cc(Br)c(Br)cc2Br)c(Br)c1,-2,-11,-11,nt,2,nt,nt
CC1CCOC(=O)C=CC=CC(=O)OC2CC3OC4C5OC5(C)C(O)CC4(COC(=O)C1O)C2(C)C31CO1 (configuration not stated),nt,87*,86*,nt,102*,99*,99*
NC(Cc1ccc(Cl)cc1)c1csc(Nc2ncccn2)n1 (configuration not stated),nt,nt,14,nt,58,51,28

# Screening results as filed in PubChem.
